# The list is not random: actives were taken first. Their share in the collection is about 2.3%.
# G6PDH CS: L. mesenteroides G6PDH inhibitors, counter-screen for G6PDH-coupled screening assays, biochemical, Leuconostoc mesenteroides enzyme; glucose-6-phosphate dehydrogenase [Leuconostoc mesenteroides]; Purified L. mesenteroides G6PDH, diaphorase/resazurin coupled fluorescence, 45 min; inhibition, % at 5 µM; actives 0.12% (n = 200,000); in the data active means inhibition above about 50%
# Diaph act CS: compounds boosting diaphorase resazurin reduction – biochemical, uHTS, resorufin fluorescence, counter-screen for diaphorase-coupled primary assays, primary screen; Diaphorase/resazurin coupled assay, 16 min; stronger effect = higher value; 1 = vehicle wells, 0 = NADH-free wells; activation factor at 20 µM; actives 0.005% (n = 190,000); AID 1229, 2008;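 active means diaphorase activity raised at least twofold by the compound at 20 µM; inactive means activation factor below 2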
#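 Material: Purified diaphorase enzyme from Clostridium kluyveri | Buffer or medium: 50 mM HEPES pH 7.4 with 4.542 mM MgCl2, 0.005% Tween 20 | Times: 16 min enzyme reaction, ambient temperature | Signal: Red resorufin fluorescence at 544/590 nm excitation/emission | Measure: Increased resorufin signal from activators or reducing compounds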
# Diaph inh CS: diaphorase inhibitors and chemical oxidizers, primary screen, counter-screen for diaphorase-coupled primary assays, biochemical, uHTS, resorufin fluorescence; diaphorase resazurin-to-resorufin fluorescence, NADH, 16 min; bacterial (C. kluyveri) enzyme, not human; inhibition, % at 20 µM; actives 0.69% (n = 190,000);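 active means primary screen inhibition at 20 µM above a set limit, cut at about 50% in these data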;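 further: plate controls were DMSO with full reaction for no effect and wells lacking NADH for full effect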
#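 Assay system: diaphorase enzyme from Clostridium kluyveri; Input: enzyme working solution with 0.14 U/mL diaphorase; Timing: 16 min at room temperature; Technique: resorufin fluorescence, excitation 544 nm, emission 590 nm; Benchmarks: positive control minus NADH, DMSO neutral control.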
# FLuc stim CS: FLuc activators, initial screening, artefact control for FLuc-dependent activation tests, biochemical, ATPlite luminescence; Luciferin 4-monooxygenase (Photinus pyralis), P08659; ATPlite luciferase biochemical, 10 min; 0 = ATP-free wells, 1 = DMSO control; activation factor at 10 µM; 200,000 tested, under 10 active;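 active means luciferase activation factor, scaled between plate controls, of at least 2 with compound at 10 µM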
# Target sequence (P08659 whole entry, looked up): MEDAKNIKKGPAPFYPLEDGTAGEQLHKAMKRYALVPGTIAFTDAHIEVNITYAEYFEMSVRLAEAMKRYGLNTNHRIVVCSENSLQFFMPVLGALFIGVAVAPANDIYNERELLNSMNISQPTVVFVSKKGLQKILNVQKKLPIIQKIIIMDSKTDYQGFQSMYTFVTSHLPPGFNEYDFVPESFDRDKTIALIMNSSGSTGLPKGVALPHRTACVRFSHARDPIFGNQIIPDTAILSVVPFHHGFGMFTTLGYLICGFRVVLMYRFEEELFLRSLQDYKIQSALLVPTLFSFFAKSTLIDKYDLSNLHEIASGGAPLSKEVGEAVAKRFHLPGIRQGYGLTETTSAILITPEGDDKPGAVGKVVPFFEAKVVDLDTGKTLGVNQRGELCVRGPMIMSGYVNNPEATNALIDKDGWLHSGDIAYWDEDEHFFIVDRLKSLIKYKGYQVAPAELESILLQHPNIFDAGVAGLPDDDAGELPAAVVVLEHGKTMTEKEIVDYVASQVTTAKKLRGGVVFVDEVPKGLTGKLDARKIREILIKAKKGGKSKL
#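 Material: Luciferase/luciferin reagent mix | Doses: Test compounds dosed from 2 mM stocks in 100% DMSO | Timing: 10 min incubation after luciferase reagent addition, room temperature | Measured by: Luminescence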
# FLuc inhib CS: firefly luciferase enzyme inhibitors, primary screen, artefact control for luciferase-based inhibitor screens, biochemical, luminescence, ATPLite. inhibition, % at 10 µM. Luciferin 4-monooxygenase (Photinus pyralis), P08659. AID 1006, 2008. 10 min. actives 1.5% (n = 200,000);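 active means inhibition above about 50% when tested at 10 µM, limit read from the data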
# An asterisk follows results filed as active.
SMILES,G6PDH CS,Diaph act CS,Diaph inh CS,FLuc stim CS,FLuc inhib CS
O=C(Nc1ccc2c(c1)OCO2)C1CCN(C(=O)c2ccc([N+](=O)[O-])cc2)CC1,8,0.9,10,1.1,-6
Cc1ccc(-c2cc(C(=O)Nc3cc(C)on3)c3ccccc3n2)cc1,-4,1,0,0.9,8
Cc1ccc(NC(=O)c2ccccc2F)nc1,-23,0.9,14,0.5,52*
Cc1ccc(/C=C/C(=O)c2ccc(C)cc2)cc1,0,0.9,14,0.5,54*
CCN(CC)c1ccc(NC(=O)COC(=O)/C=C/c2nc3ccccc3s2)cc1,-24,1,-1,1,-3
c1csc(C2=NNC(=NC3CCCCC3)SC2)c1,3,1.1,-11,0.3,74*
COc1ccc(OC)c(C(O)c2coc3ccc(O)c(CN4CCOCC4)c23)c1 (configuration not stated),4,1,3,1,-1
O=C(/C=C/c1cccs1)Nc1cccc(NC(=O)/C=C/c2cccs2)n1,-35,0.9,13,0.4,60*
Nc1ccc(C(=O)Nc2nc3ccccc3s2)cc1,-10,0.9,13,0.3,74*
O=C1C2C3C=CC(CC3)C2C(=O)N1/N=C/c1c[nH]c2ccccc12 (configuration not stated),3,0.9,9,0.5,52*
CC(C)(C)C(=O)Cn1ncc(Br)c(Br)c1=O,19,0.8,18,1,-3
Cc1ccc(C(=O)NC(=S)Nc2c(C)ccc3nsnc23)cc1,-3,0.8,17,1,0
COc1ccc(CN2CCN(S(=O)(=O)c3ccc(NC(C)=O)cc3)CC2)cc1OC,8,0.9,12,1,-3
Oc1ccc2ccccc2c1C=Nc1ccc(Cl)cn1,58*,0.4,62*,1,0
COc1cc(-c2noc(CCCC(=O)NC3CCCCC3)n2)cc(OC)c1OC,2,0.9,8,1.1,-7
Cc1ccc(N(CC(=O)Nc2cccc(C)c2)S(=O)(=O)c2cccc3nonc23)cc1,10,0.9,9,1,-2
CCCCN1C(=O)/C(=C2\SC(N3CCCCC3)=NC2=O)c2ccccc21,-3,0.7,32,0.5,55*
Cc1ccc(NC(=O)COC(=O)Cn2cnc3c2c(=O)n(C)c(=O)n3C)c(Cl)c1,4,0.9,10,1.1,-10
O=C1CCNc2cc3ccccc3cc21,58*,0.3,66*,1,2
O=C(NC(=S)Nc1nc2c(s1)CCCC2)c1ccccc1,6,0.8,20,0.4,63*
c1ccc2sc(Sc3ncnc4sccc34)nc2c1,7,0.8,19,0.4,64*
O=C(Nc1nnc(SCC(=O)N2CCCc3ccccc32)s1)c1ccccc1,-17,0.8,18,0.1,92*
O=S(=O)(/N=C/c1c(O)ccc2ccccc12)c1cccs1,57*,0.7,32,1,-3
COc1ccc(-c2nnc(SCC(=O)Nc3ccc4c(c3)OCCO4)n2N)cc1OC,1,0.9,9,1,-4
C/C(=N\Nc1nc2ccccc2[nH]1)c1cc2ccccc2o1,-37,0.8,17,0.2,78*
CC(C)c1nc(NCCO)c2nnn(Cc3ccccc3)c2n1,6,1,-2,1,-1
O=C(Nc1ccc(N2CCOCC2)cc1)c1ccc2nc(-c3ccco3)c(-c3ccco3)nc2c1,-60,0.7,30,1.1,-7
O=C(COC(=O)c1cccc(S(=O)(=O)N2CCCCC2)c1)NC1CCCc2ccccc21 (configuration not stated),-2,0.8,23,1.1,-10
Cc1ccc(C(=O)Nc2ncc(C)s2)o1,-1,0.9,6,0.6,41

# Screening results as filed in PubChem BioAssay.
